Assay outcomes: PubChem, several laboratories
An excerpt weighted towards active compounds, which were near 3.5% of everything screened.
Thrombin inh = blocks human thrombin protease activity; actives 0.26% (n = 220,000); inhibition, % at 5 µM; alpha-thrombin, Boc-VPR-AMC fluorogenic substrate cleavage;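 active means inhibition at or above 40%; inactive means inhibition below 40%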;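 further: 0% = enzyme with no compound and 100% = wells without enzyme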
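Material: Human alpha-thrombin protein | Buffer or medium: pH 7.5 Tris-saline with Tween 20 | Reagent: Boc-VPR-AMC substrate, 15 µM final | Schedule: Reaction at ambient temperature | Detection: AMC fluorescence at 355 nm excitation and 460 nm emission | Evaluation: Percent inhibition scaled between no-compound controls and no-enzyme blanks | Controls: no-compound enzyme wells and no-enzyme blanks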
AHR act = human AHR activation. activation, % at 5 µM. actives 2.5% (n = 320,000). P35869. AHR-responsive luciferase reporter cells, luminescence; in the data active means activation above about 47%;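 further: 0% = vehicle wells and 100% = reference agonist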
Target sequence (P35869 whole entry, looked up): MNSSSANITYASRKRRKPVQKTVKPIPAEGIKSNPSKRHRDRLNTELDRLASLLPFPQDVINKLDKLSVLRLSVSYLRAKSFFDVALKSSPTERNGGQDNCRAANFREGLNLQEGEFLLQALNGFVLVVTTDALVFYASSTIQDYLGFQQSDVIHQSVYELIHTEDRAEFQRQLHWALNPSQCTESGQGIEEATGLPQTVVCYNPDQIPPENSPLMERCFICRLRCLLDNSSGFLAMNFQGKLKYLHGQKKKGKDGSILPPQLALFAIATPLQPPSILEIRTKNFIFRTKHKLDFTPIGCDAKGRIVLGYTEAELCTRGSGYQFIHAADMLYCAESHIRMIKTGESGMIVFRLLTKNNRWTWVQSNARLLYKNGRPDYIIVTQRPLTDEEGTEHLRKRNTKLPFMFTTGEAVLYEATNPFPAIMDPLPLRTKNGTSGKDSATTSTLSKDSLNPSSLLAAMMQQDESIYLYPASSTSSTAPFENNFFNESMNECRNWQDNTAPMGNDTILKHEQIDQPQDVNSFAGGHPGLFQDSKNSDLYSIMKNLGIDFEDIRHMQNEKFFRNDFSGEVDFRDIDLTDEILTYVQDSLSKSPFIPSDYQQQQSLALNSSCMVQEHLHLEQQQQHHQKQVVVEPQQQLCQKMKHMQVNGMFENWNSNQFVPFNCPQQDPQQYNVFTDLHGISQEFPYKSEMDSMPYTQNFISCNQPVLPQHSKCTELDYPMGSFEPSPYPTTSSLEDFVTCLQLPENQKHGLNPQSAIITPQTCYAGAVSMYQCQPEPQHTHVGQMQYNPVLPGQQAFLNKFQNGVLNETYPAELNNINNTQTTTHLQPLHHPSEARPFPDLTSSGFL
STAT3 act-1 = activators of IL-6 induced STAT3 signaling; U3A cells, IL-6 STAT3-luciferase reporter, luminescence; 100% = signal with IL-6 EC80 alone; AID 871; activation (% of control), % at 5.6 µM; actives 0.91% (n = 190,000);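 active means activation above the screen-wide mean of compound activation plus 3 SD, cut at about 130% in these data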;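 further: 0% = background luminescence of wells with medium and substrate only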
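Test system: STAT3-luciferase reporter U3A cells; Detection: reporter luminescence signal; Times: 1 h compound pre-exposure, 6 h IL-6 stimulation, 37 °C; Benchmarks: IL-6-only high control; Also added: IL-6 stimulus at 33 ng/mL final.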
KLK5 inh = inhibitors of human kallikrein 5 | actives 0.59% (n = 210,000) | inhibition, % at 5 µM | recombinant hK5, fluorogenic AMC substrate cleavage | Q9Y337;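 active means inhibition of 40% or more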;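 further: 0% = enzyme controls without compound and 100% = no-enzyme blanks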
FXIIa inh = blocks human coagulation factor XIIa protease activity; P00748; purified FXIIa, Boc-QGR-AMC fluorogenic substrate, 2 h; inhibition, % at 5 µM; actives 0.3% (n = 220,000); in the data active means inhibition above about 40%;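 further: 0% = enzyme with no compound and 100% = blank without enzyme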
FXIa inh = factor XIa (human) inhibition. P03951. purified FXIa, Boc-Glu-Ala-Arg-AMC fluorogenic substrate. inhibition, % at 5 µM. actives 0.14% (n = 220,000). AID 798;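 active means inhibition of at least 40%; inactive means inhibition below 40%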;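 further: fluorescence of freed AMC excited at 355 nm; 0% = enzyme without compound and 100% = no enzyme blank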
STAT3 act-2 = STAT3 activation, confirmation assay; shares compounds with STAT3 act-1; actives 64% (n = 1,200); potentiation (% of control), % at 5.7 µM; U3A STAT3-luciferase reporter, IL-6 potentiation, luminescence; U3A cells lack STAT1; 100 means same as IL-6 alone;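 active means percent activation of the STAT3 luciferase reporter above a set limit taken from the earlier primary screen, cut at about 130% in these data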;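 further: 0% = background signal of medium plus substrate and 100% = median of IL-6 with DMSO wells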
NFkB act STAT3ct = activates NF-kappaB, counter-screen to STAT3 activators; human cells, NF-kappaB reporter activation; shares compounds with STAT3 act-1; activation (% of control), % at 5.7 µM; actives 11% (n = 1,200); AID 1309; in the data active means activation above about 120%;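 further: reporter induced by TNF-alpha stimulation; 100% = median of stimulated DMSO wells and 0% = no signal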
STAT1 act STAT3c = counter-screen for STAT3 activators: STAT1 activation; NIH 3T3 STAT1-luciferase reporter, IFN-gamma, luminescence; activation (% of control), % at 5.7 µM; shares compounds with STAT3 act-1; AID 1318; actives 13% (n = 1,200);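 active means activation above the solvent-only control well mean plus 3 SD, set per screening run, cut at about 120% in these data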;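 further: 100% = IFN-gamma with DMSO median signal so 100% means no change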
The depositor's hits bear a star.

For COc1cc(C(=O)Nc2ccc(Cl)c([N+](=O)[O-])c2)cc(OC)c1OC the results were Thrombin inh -3, AHR act 11, STAT3 act-1 91, KLK5 inh 2, FXIIa inh 8 and FXIa inh -1.
`c1ccc2c(c1)Cn1c-2nc2ccccc21` gave Thrombin inh 2, AHR act -5, STAT3 act-1 68, KLK5 inh 0, FXIIa inh 14 and FXIa inh 6.
`CCOC(=O)CSc1ncnc2c1cnn2-c1ccccc1` gave Thrombin inh -6, AHR act 0, STAT3 act-1 138*, KLK5 inh 0, FXIIa inh -4, FXIa inh -12, STAT3 act-2 91, NFkB act STAT3ct 101 and STAT1 act STAT3c 96.
CSc1nc2ccc(NC(=O)C3=NNC(=O)CC3)cc2s1 was read as Thrombin inh -4, AHR act 19, STAT3 act-1 141*, KLK5 inh 1, FXIIa inh 4, FXIa inh -2, STAT3 act-2 151*, NFkB act STAT3ct 104 and STAT1 act STAT3c 100.
Screening CC(=O)n1c2c(c3ccccc31)OC(N)=C(C#N)C2c1cccc(Cl)c1Cl (stereo unspecified) returned Thrombin inh -1, AHR act 49*, STAT3 act-1 141*, KLK5 inh -4, FXIIa inh 9, FXIa inh -13, STAT3 act-2 141*, NFkB act STAT3ct 104 and STAT1 act STAT3c 89.
Screening CCOc1ccccc1CN1CCN(Cc2cc3ccccc3[nH]2)CC1CCO (stereo unspecified) returned Thrombin inh 0, AHR act 12, STAT3 act-1 136*, KLK5 inh -1, FXIIa inh 13, FXIa inh -2, STAT3 act-2 150*, NFkB act STAT3ct 98 and STAT1 act STAT3c 94.
CCOc1ccccc1NC(=O)Cn1nnc(C(=O)NCc2ccco2)c1N was read as Thrombin inh -4, AHR act 64*, STAT3 act-1 138*, KLK5 inh -1, FXIIa inh 9, FXIa inh -6, STAT3 act-2 108, NFkB act STAT3ct 142* and STAT1 act STAT3c 101.
Screening Cc1nc2ccccn2c1/C(O)=C1\C(=O)C(=O)N(CCCN(C)C)C1c1ccc(F)cc1 (stereo unspecified) returned AHR act -1 and STAT3 act-1 100.
For COC(=O)CCC(=O)Nc1ccc(C)cc1OC(=O)CCC(=O)OC the results were Thrombin inh -6, AHR act 22, STAT3 act-1 136*, KLK5 inh -21, FXIIa inh -10, FXIa inh -3, STAT3 act-2 108, NFkB act STAT3ct 100 and STAT1 act STAT3c 98.
`Cc1ccc2nc(SCC(=O)Nc3cc([N+](=O)[O-])ccc3F)[nH]c2c1` gave Thrombin inh -10, AHR act 40, STAT3 act-1 139*, KLK5 inh -8, FXIIa inh 10, FXIa inh -5, STAT3 act-2 139*, NFkB act STAT3ct 107 and STAT1 act STAT3c 97.
For CCCC(=O)Nc1nc(C)c(-c2csc(Nc3ccc(Cl)cc3)n2)s1 the results were Thrombin inh -2, AHR act 65*, STAT3 act-1 177*, KLK5 inh -32, FXIIa inh 23, FXIa inh 24, STAT3 act-2 162*, NFkB act STAT3ct 101 and STAT1 act STAT3c 97.
`Cc1ncoc1C(=O)N1CCc2c([nH]c3ccccc23)C1C1CCCCC1` (stereo unspecified) gave Thrombin inh -8, AHR act 13, STAT3 act-1 140*, FXIIa inh 2, FXIa inh -3, STAT3 act-2 128, NFkB act STAT3ct 106 and STAT1 act STAT3c 110.
